Laboratory results from ChEMBL document CHEMBL4014346, “Lead Optimization Generates CYP11B1 Inhibitors of Pyridylmethyl Isoxazole Type with Improved Pharmacological Profile for the Treatment of Cushing's Disease” (J Med Chem, 2017).

Experiments:
[1] = molecular target: T1, Cytochrome P450 11B1, mitochondrial (Homo sapiens, UniProt P15538); assay: Inhibition of human CYP11B1 expressed in hamster V79MZ cells using [1,2-3H]-11-deoxycorticosterone as substrate after 6 hrs by HPLC analysis; type: cell-based
T1 sequence (P15538 whole entry): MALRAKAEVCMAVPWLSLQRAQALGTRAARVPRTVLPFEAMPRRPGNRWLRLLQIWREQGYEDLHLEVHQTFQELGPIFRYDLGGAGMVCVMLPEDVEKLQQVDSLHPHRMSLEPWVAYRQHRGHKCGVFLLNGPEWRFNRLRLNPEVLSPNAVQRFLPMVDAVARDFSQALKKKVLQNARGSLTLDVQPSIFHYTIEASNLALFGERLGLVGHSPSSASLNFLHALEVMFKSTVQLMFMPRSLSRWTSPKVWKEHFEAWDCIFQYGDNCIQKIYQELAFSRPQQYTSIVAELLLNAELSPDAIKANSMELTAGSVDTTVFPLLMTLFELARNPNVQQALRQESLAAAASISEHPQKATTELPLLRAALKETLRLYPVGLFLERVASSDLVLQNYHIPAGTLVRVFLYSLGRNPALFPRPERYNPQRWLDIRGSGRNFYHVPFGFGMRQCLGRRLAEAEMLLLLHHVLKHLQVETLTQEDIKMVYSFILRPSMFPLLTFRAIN
Procedure, shortened: (§1)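 V79MZ cells expressing recombinant human CYP11B1 or CYP11B2, or rat CYP11B1, incubated with [1,2-³H]-11-deoxycorticosterone (100 nM) and inhibitor over a range of concentrations; ketoconazole as reference.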

[2] = molecular target: T2, Cytochrome P450 11B2, mitochondrial (Homo sapiens, UniProt P19099); assay: Inhibition of human CYP11B2 expressed in hamster V79MZ cells using [1,2-3H]-11-deoxycorticosterone as substrate after 6 hrs by HPLC analysis; type: ADME, cell-based; procedure, shortened: as §1
T2 sequence (P19099 whole entry): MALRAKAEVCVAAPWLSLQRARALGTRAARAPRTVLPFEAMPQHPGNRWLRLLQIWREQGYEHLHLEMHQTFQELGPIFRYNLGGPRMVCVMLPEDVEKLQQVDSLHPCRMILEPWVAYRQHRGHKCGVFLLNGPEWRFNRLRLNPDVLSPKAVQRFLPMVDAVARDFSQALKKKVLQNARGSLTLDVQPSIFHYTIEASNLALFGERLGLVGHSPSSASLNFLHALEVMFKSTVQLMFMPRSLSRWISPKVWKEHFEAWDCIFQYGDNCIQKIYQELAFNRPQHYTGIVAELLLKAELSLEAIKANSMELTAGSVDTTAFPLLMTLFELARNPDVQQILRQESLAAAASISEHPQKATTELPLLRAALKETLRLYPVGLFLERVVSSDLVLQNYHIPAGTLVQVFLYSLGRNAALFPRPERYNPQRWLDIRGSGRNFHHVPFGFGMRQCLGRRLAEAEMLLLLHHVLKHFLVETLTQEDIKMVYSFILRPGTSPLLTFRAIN

[3] = Selectivity ratio of IC50 for human CYP11B2 expressed in hamster V79MZ cells to IC50 for human CYP11B1 expressed in hamster V79MZ cells; procedure, shortened: as §1
[4] = molecular target: T3, Cytochrome P450 11B1, mitochondrial (Rattus norvegicus, UniProt P15393); assay: Inhibition of CYP11B1 in Sprague-Dawley rat adrenal tissue using 11-deoxycorticosterone as substrate after 4 hrs by SPA
T3 sequence (P15393 whole entry): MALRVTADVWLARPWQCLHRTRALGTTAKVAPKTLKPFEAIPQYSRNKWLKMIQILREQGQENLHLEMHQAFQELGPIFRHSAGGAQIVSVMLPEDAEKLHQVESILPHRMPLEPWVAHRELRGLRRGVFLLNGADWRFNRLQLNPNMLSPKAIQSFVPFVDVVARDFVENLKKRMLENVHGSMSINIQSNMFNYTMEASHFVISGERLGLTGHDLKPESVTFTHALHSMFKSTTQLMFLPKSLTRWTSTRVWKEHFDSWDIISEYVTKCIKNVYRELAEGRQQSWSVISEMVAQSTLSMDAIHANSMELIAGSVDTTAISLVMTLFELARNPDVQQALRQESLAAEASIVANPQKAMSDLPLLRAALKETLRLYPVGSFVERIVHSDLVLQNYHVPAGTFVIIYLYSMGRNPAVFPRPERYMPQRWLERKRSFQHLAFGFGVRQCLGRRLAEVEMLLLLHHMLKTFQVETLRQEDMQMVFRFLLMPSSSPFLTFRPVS

[5] = Half life in rat liver S9 fractions at 1 uM in presence of NADPH/UDPGA by LC-MS/MS analysis; type: ADME, tissue-based
Procedure, shortened: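 Samples taken at 0, 5, 15 and 60 min, stopped with cold acetonitrile containing internal standard. Remaining parent measured by LC-MS/MS.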

Row | IC50 [1] | IC50 [2] | IC50 [4] | half-life at 1 µM [5] | SMILES | Ratio IC50 [3]
1 | 42 nM | 182 nM | – | – | Cc1cncc(Cc2ccc(-c3cnn(C)c3)nc2)c1 | 4
2 | 137 nM | 586 nM | – | – | Cc1cncc(Cc2cc(-c3ccccc3)n[nH]2)c1 | 4
3 | 148 nM | 1300 nM | – | – | c1ccc(-c2cc(Cn3ccnc3)on2)cc1 | 9
4 | – | – | 5000 nM | 12 min | CC(C)(C(=O)c1cccnc1)c1cccnc1 [METYRAPONE] | –
5 | 62 nM | 459 nM | – | – | c1ccc(-c2ncc(Cn3ccnc3)s2)cc1 | 7
6 | 57 nM | 174 nM | – | – | c1ccc(-c2nscc2Cn2ccnc2)cc1 | 3
7 | 22 nM | 90 nM | – | – | Cc1cncc(Cc2ccc(N3CCOCC3)nc2)c1 | 4
8 | 58 nM | 215 nM | – | – | Cn1nc(-c2ccccc2)cc1Cn1ccnc1 | 4
9 | 9 nM | 24 nM | – | – | Cc1cncc(Cc2cnc(-c3ccccc3)s2)c1 | 3
10 | 48 nM | 152 nM | – | – | Cc1cncc(Cc2csnc2-c2ccccc2)c1 | 3
11 | 1 nM | 6 nM | – | – | Cc1cncc(Cc2cc(-c3ccccc3)nn2C)c1 | 6
12 | 4 nM | 28 nM | – | – | Cc1cncc(Cc2ccc(-c3ccoc3)nc2)c1 | 7
13 | 2 nM | 16 nM | – | – | Cc1cncc(Cc2ccc(-c3cccc(NS(C)(=O)=O)c3)nc2)c1 | 8
14 | 150 nM | 520 nM | – | – | c1ccc(-c2ncc(Cn3ccnc3)o2)cc1 | 4
15 | 16 nM | 97 nM | – | – | Cc1cncc(Cc2ccc(-c3ccnn3C)nc2)c1 | 6
16 | 14 nM | 116 nM | – | – | Cc1cncc(Cc2cnc(-c3ccccc3)o2)c1 | 8
17 | 14 nM | 120 nM | – | – | c1ccc(-c2cc(Cn3ccnc3)sn2)cc1 | 9
18 | 4 nM | 32 nM | – | – | Cc1cncc(Cc2ccc(NC3CC3)nc2)c1 | 8
19 | 5 nM | 30 nM | – | – | Cc1cncc(Cc2ccc(Sc3ccccc3)nc2)c1 | 6
20 | 3 nM | 27 nM | – | – | Cc1cncc(Cc2ccc(-c3ccccc3F)nc2)c1 | 9
21 | 516 nM | 507 nM | – | – | Cn1c(Cn2ccnc2)cnc1-c1ccccc1 | 1
22 | 2 nM | 17 nM | – | – | Cc1cncc(Cc2ccc(S(=O)(=O)c3ccccc3F)nc2)c1 | 9
23 | 3 nM | 24 nM | – | – | Cc1cncc(Cc2ccc(Sc3ccccc3F)nc2)c1 | 8
24 | 20 nM | 173 nM | – | – | Cc1cncc(Cc2ccc(S(=O)(=O)c3ccccc3)nc2)c1 | 9
25 | 1 nM | 8 nM | – | – | Cc1cncc(Cc2cc(-c3ccccc3)ns2)c1 | 8

Row | SMILES | IC50 [1] | IC50 [2] | IC50 [4] | half-life at 1 µM [5] | Ratio IC50 [3]
26 | c1ccc(-c2ncc(Cn3ccnc3)[se]2)cc1 | 104 nM | 657 nM | – | – | 6
